The source made the active and inactive calls. The rule behind the calls is not given here.
How the values were obtained:
Chikungunya virus [1] = test: Antiviral activity against wild type Chikungunya virus IMT infected in HEK293T cells assessed as inhibition of infectivity measured at 24 hrs postinfection by FITC/DAPI staining based array scan VTI HCS reader analysis; type: functional, cell-based; conditions: HEK-293T
Chikungunya virus [2] = test: Antiviral activity against wild type Chikungunya virus IMT infected in HEK293T cells assessed as inhibition of nsP3 protein expression at 5 uM measured at 24 hrs postinfection by Western blot method; type: functional, cell-based; conditions: HEK-293T
Chikungunya virus [3] = test: Antiviral activity against wild type Chikungunya virus IMT infected in HEK293T cells assessed as inhibition of infectivity at 5 uM measured at 24 hrs postinfection by FITC/DAPI staining based array scan VTI HCS reader analysis; type: functional; conditions: HEK-293T
Chikungunya virus [4] = test: Antiviral activity against wild type Chikungunya virus IMT infected in HEK293T cells assessed as inhibition of nsP1 protein expression at 5 uM measured at 24 hrs postinfection by Western blot method; type: functional, cell-based; conditions: HEK-293T
Chikungunya virus [5] = test: Antiviral activity against Chikungunya virus infected in HEK293T cells assessed as reduction of infectivity measured at 24 hrs postinfection by gaussia luciferase reporter gene assay; type: functional, cell-based; conditions: HEK-293T
Chikungunya virus [6] = test: Antiviral activity against wild type Chikungunya virus IMT infected in HEK293T cells assessed as inhibition of viral capsid protein at 5 uM measured at 24 hrs postinfection by Western blot method; type: functional, cell-based; conditions: HEK-293T
[7] = Cytotoxicity against HEK293T cells assessed as cell viability at antiviral EC50 after 24 hrs by cell titer-glo luminescent cell viability assay; type: cell-based, HEK-293T; conditions: human, read-out: Activity
Summary of the method: (§1)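 HEK 293T cells, 3 × 10⁴/well, seeded overnight, then exposed 24 h to compound (0.01–100 μM, triplicate) in DMEM pH 6.8 with 10% FBS. Viability read by CellTiter-Glo luminescence. Normalized to untreated (100%) and medium blank (0%); CC50 by five-parameter curve fit.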

Sindbis virus = test: Antiviral activity against wild type Sindbis virus infected in HEK293T cells assessed as inhibition of infectivity measured at 24 hrs postinfection by FITC/DAPI staining based array scan VTI HCS reader analysis; type: functional, organism-based; conditions: HEK-293T
Chikungunya virus [8] = test: Antiviral activity against wild type Chikungunya virus IMT infected in HEK293T cells assessed as inhibition of E2 protein expression at 5 uM measured at 24 hrs postinfection by Western blot method; type: functional, cell-based; conditions: HEK-293T
Onyong-nyong virus = test: Antiviral activity against O'nyong-nyong virus infected in HEK293T cells assessed as inhibition of infectivity measured at 24 hrs postinfection by FITC/DAPI staining based array scan VTI HCS reader analysis; type: functional, cell-based; conditions: HEK-293T
[9] = Cytotoxicity against HEK293T cells assessed as reduction in cell viability after 24 hrs by cell titer-glo luminescent cell viability assay; type: cell-based, HEK-293T; conditions: human; summary of the method: as §1
[10] = Selectivity index, ratio of CC50 for HEK293T cells to EC50 for Chikungunya virus infected in HEK293T cells; type: toxicity, cell-based, HEK-293T; conditions: human, read-out: Ratio CC50/EC50
Chikungunya virus [11] = test: Antiviral activity against wild type Chikungunya virus IMT infected in HEK293T cells assessed as reduction of viral E1 gene expression at 2.5 uM measured at 24 hrs postinfection by qRT-PCR method relative to control; type: functional, HEK-293T
Chikungunya virus [12] = test: Antiviral activity against wild type Chikungunya virus IMT infected in HEK293T cells assessed as inhibition of nsP1 protein expression measured at 24 hrs postinfection by Western blot method; type: functional, cell-based; conditions: HEK-293T
Chikungunya virus [13] = test: Antiviral activity against wild type Chikungunya virus IMT infected in HEK293T cells assessed as reduction of viral E1 gene expression measured at 24 hrs postinfection by qRT-PCR method; type: functional, cell-based; conditions: HEK-293T
Chikungunya virus [14] = test: Antiviral activity against wild type Chikungunya virus IMT infected in HEK293T cells assessed as inhibition of nsP3 protein expression measured at 24 hrs postinfection by Western blot method; type: functional, cell-based; conditions: HEK-293T
Chikungunya virus [15] = test: Antiviral activity against wild type Chikungunya virus IMT infected in HEK293T cells assessed as inhibition of E2 protein expression measured at 24 hrs postinfection by Western blot method; type: functional, cell-based; conditions: HEK-293T
Chikungunya virus [16] = test: Antiviral activity against wild type Chikungunya virus IMT infected in HEK293T cells assessed as reduction of viral nsP1 gene expression measured at 24 hrs postinfection by qRT-PCR method; type: functional, cell-based; conditions: HEK-293T
Chikungunya virus [17] = test: Antiviral activity against wild type Chikungunya virus IMT infected in HEK293T cells assessed as inhibition of capsid protein expression measured at 24 hrs postinfection by Western blot method; type: functional, cell-based; conditions: HEK-293T
Chikungunya virus [18] = test: Antiviral activity against wild type Chikungunya virus IMT infected in HEK293T cells assessed as reduction of viral nsP1 gene expression at 2.5 uM measured at 24 hrs postinfection by qRT-PCR method relative to control; type: functional, HEK-293T
HEK293 = test: Toxicity in HEK293T cells infected with Chikungunya virus IMT assessed as reduction in beta-actin protein expression at 0.1 to 5 uM measured at 24 hrs postinfection by Western blot method; type: cell-based; conditions: human, hek293, 24 h

Row | Compound | EC50 (Chikungunya virus [1]) [µM] | inhibition (Chikungunya virus [1]) | inhibition at 5 µM (Chikungunya virus [3]) [%] | EC50 (Chikungunya virus [5]) [µM] | viability at 24 h [7] [%] | CC50 at 24 h [9] [µM] | selectivity ratio [10] | also measured
1 | NC(=O)c1ncn([C@@H]2O[C@H](CO)[C@@H](O)[C@H]2O)n1 [RIBAVIRIN] | 20 | Dose-dependent effect | 10 | 13.1 | > 80 |  |  | inhibition (Chikungunya virus [2]): inactive; inhibition (Chikungunya virus [4]): inactive; inhibition (Chikungunya virus [6]): inactive; EC50 (Sindbis virus): 5.12 µM; inhibition (Chikungunya virus [8]): inactive; EC50 (Onyong-nyong virus): 18.4 µM
2 | CCCNC(=O)C1CCN(C(=O)c2cc3sc(-c4ccccc4)cc3n2Cc2ccc(OC)cc2)CC1 | 3.08 | Dose-dependent effect |  | 3.85 | > 80 | > 100 | > 26 | 
3 | CCCNC(=O)C1CCN(C(=O)c2cc3sccc3n2Cc2ccc(OC)cc2)CC1 | 6.55 | Dose-dependent effect |  | 7 | > 80 | 18.8 | 2.7 | 
4 | COc1ccc(Cn2c(C(=O)N3CCC(C(=O)NC4CC4)CC3)cc3sccc32)cc1 | 5.59 | Dose-dependent effect |  | 7.59 | > 80 | 21.4 | 2.8 | 
5 | CCCNC(=O)C1CCN(C(=O)c2cc3sc(C#N)cc3n2Cc2ccc(OC)cc2)CC1 | 8.23 | Dose-dependent effect |  | 4.9 | > 80 | > 100 | > 20 | 
6 | CCCNC(=O)C1CCN(C(=O)c2cc3sc(Br)cc3n2Cc2ccc(OC)cc2)CC1 | 1.96 | Dose-dependent effect | 60 | 3.1 | > 80 | > 100 | > 32 | fold change (FC) (Chikungunya virus [11]): 100; inhibition (Chikungunya virus [12]): Dose-dependent effect; Activity (Chikungunya virus [13]): Dose-dependent effect; inhibition (Chikungunya virus [14]): Dose-dependent effect; inhibition (Chikungunya virus [15]): Dose-dependent effect; Activity (Chikungunya virus [16]): Dose-dependent effect; inhibition (Chikungunya virus [17]): Dose-dependent effect; fold change (FC) (Chikungunya virus [18]): 100; EC50 (Sindbis virus): 1.14 µM; EC50 (Onyong-nyong virus): 2.58 µM; Activity (HEK293): Non-toxic
7 | CCCNC(=O)C1CCN(C(=O)c2cc3sc(CO)cc3n2Cc2ccc(OC)cc2)CC1 | 2.39 | Dose-dependent effect | 60 | 4.33 | > 80 | 15.5 | 3.6 | inhibition (Chikungunya virus [12]): Dose-dependent effect; Activity (Chikungunya virus [13]): Dose-dependent effect; inhibition (Chikungunya virus [14]): Dose-dependent effect; inhibition (Chikungunya virus [15]): Dose-dependent effect; Activity (Chikungunya virus [16]): Dose-dependent effect; inhibition (Chikungunya virus [17]): Dose-dependent effect; Activity (HEK293): Non-toxic
8 | COc1ccc(Cn2c(C(=O)N3CCN(Cc4ccccc4)CC3)cc3sc(CNC(C)c4ccccc4)cc32)cc1 (stereo not drawn) | 25.5 | Dose-dependent effect |  | 9.44 | > 80 | > 100 | > 11 | 

Reference: ChEMBL document CHEMBL3739406, “Trisubstituted Thieno[3,2-b]pyrrole 5-Carboxamides as Potent Inhibitors of Alphaviruses” (J Med Chem, 2015)
